In ChEMBL document CHEMBL5380865, “Linearization of the Brevicidine and Laterocidine Lipopeptides Yields Analogues That Retain Full Antibacterial Activity” (J Med Chem, 2023):
≈ marks a conversion by molar mass, not a printed value. *1 amine or outer side, *2 acyl side, *3 side chain or, on linkers, in order; H or OH if unused. Where a SMILES comes first, the peptide text is derived from it. [ ]: non-standard residue; d: D form. The star is where a group is joined. ξ: configuration not given here. X1 = C[C@@H](N=[N+]=[N-])[C@H](N[*:1])C(=O)[*:2]; Octanoyl(7-Me) = CC(C)CCCCCC(=O)*; Hexanoyl(4ξ-Me) = CCC(C)CCC(=O)*; dOrn = NCCC[C@@H](N)C(=O)O; Orn = NCCC[C@H](N)C(=O)O

Assays:
Acinetobacter baumannii = assay: Antibacterial activity Acinetobacter baumannii ATCC 17961 assessed as inhibition of visible bacterial growth incubated for 18 hrs by microbroth dilution assay; assay type: functional
Outline: (§1)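 CLSI broth microdilution. Strains streaked from glycerol stocks onto blood agar (16 h, 37 °C); single colonies grown in TSB at 37 °C, 220 rpm, to OD600 about 0.5. Diluted in MHB to 2 × 10^5 CFU/mL and mixed 1:1 with compounds serially diluted in MHB from DMSO stocks (colistin from water stocks), polypropylene plates. Sealed, 18 h at 37 °C, 600 rpm. MIC taken as lowest concentration preventing visible growth, three technical replicates.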

Escherichia coli [1] = assay: Antibacterial activity Escherichia coli MCR-1 assessed as inhibition of visible bacterial growth incubated for 18 hrs by microbroth dilution assay; assay type: functional
Outline: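 Colistin-resistant E. coli 25922 carrying MCR-1, grown from glycerol stock in kanamycin-supplemented TSB for 16 h at 37 °C, 220 rpm. Diluted 100-fold in kanamycin-supplemented TSB and grown to OD600 about 0.5, then diluted in MHB to 2 × 10^5 CFU/mL. Combined 1:1 with MHB serial dilutions of compounds. Sealed, 18 h at 37 °C, 600 rpm; lowest concentration without visible growth, triplicate technical replicates.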

Klebsiella pneumoniae = assay: Antibacterial activity Klebsiella pneumoniae ATCC 13883 assessed as inhibition of visible bacterial growth incubated for 18 hrs by microbroth dilution assay; assay type: functional; outline: as §1
Staphylococcus aureus = assay: Antibacterial activity Staphylococcus aureus USA300 assessed as inhibition of visible bacterial growth incubated for 18 hrs by microbroth dilution assay; assay type: functional; outline: as §1
Pseudomonas aeruginosa = assay: Antibacterial activity Pseudomonas aeruginosa PAO1 assessed as inhibition of visible bacterial growth incubated for 18 hrs by microbroth dilution assay; assay type: functional
Outline: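 CLSI broth microdilution. Colonies from blood agar (16 h, 37 °C) grown in TSB at 37 °C, 220 rpm, to OD600 about 0.5, then diluted in MHB to 2 × 10^5 CFU/mL. Added to DMSO-stock compounds serially diluted in MHB in polypropylene plates. Sealed, 18 h at 37 °C, 600 rpm. MIC = lowest concentration with no visible growth; three technical replicates.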

Escherichia coli [2] = assay: Antibacterial activity Escherichia coli ATCC 25922 assessed as inhibition of visible bacterial growth incubated for 18 hrs by microbroth dilution assay; assay type: functional; outline: as §1
[3] = Hemolytic activity in sheep red blood cell assessed as hemolysis at 1 to 128 ug/ml incubated for 1 hrs relative to control; assay type: toxicity, cell-based, Ovis aries, Erythrocyte; conditions: sheep red blood cells (erythrocytes), at 1 to 128 µg/mL, dose 1-128 µg/ml, read-out: Activity
Outline: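 Defibrinated sheep erythrocytes washed five times in PBS with 0.002% Tween20 and normalized so the Triton control reads 2.5–3.0 at 415 nm. Mixed 1:1 with compound serial dilutions (128–1 μg/mL) and incubated 1 h at 37 °C, 500 rpm. Supernatant A415 is background-corrected with buffer and expressed as percent of 0.1% Triton X-100 (final). Run in triplicate.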

| SMILES | MIC (Acinetobacter baumannii) [µg/mL] | MIC (Escherichia coli [1]) [µg/mL] | MIC (Klebsiella pneumoniae) [µg/mL] | MIC (Staphylococcus aureus) [µg/mL] | MIC (Pseudomonas aeruginosa) [µg/mL] | MIC (Escherichia coli [2]) [µg/mL] | hemolysis at 1 h [3] [%] |
| --- | --- | --- | --- | --- | --- | --- | --- |
| CCC(C)CCC(=O)N[C@H](CC(N)=O)C(=O)N[C@H](Cc1ccc(O)cc1)C(=O)N[C@H](Cc1c[nH]c2ccccc12)C(=O)N[C@H](CCCN)C(=O)N[C@@H](CCCN)C(=O)NCC(=O)N[C@H](CCCN)C(=O)N[C@@H](Cc1c[nH]c2ccccc12)C(=O)N[C@H](C(=O)N[C@H](C(=O)NCC(=O)N[C@@H](C)C(N)=O)[C@@H](C)CC)[C@@H](C)O (stereo partly drawn) ({Hexanoyl(4ξ-Me)}-[dN][dY][dW][dOrn][Orn]G[dOrn]WTIGA-NH2) | 4 (≈ 2.63 µM) | 8 (≈ 5.26 µM) | 8 (≈ 5.26 µM) | > 32 | 8 (≈ 5.26 µM) | 8 (≈ 5.26 µM) | – |
| CC[C@H](C)[C@H](NC(=O)[C@@H](NC(=O)[C@H](Cc1c[nH]c2ccccc12)NC(=O)[C@@H](CCCN)NC(=O)CNC(=O)[C@H](CCCN)NC(=O)[C@@H](CCCN)NC(=O)[C@@H](Cc1c[nH]c2ccccc12)NC(=O)[C@@H](Cc1ccc(O)cc1)NC(=O)[C@@H](CO)NC(=O)CCCCCC(C)C)[C@@H](C)N=[N+]=[N-])C(=O)N[C@@H](CC(N)=O)C(=O)NCC(=O)NCC(N)=O ({Octanoyl(7-Me)}-[dS][dY][dW][dOrn][Orn]G[dOrn]W[X1]INGG-NH2) | 2 (≈ 1.21 µM) | 4 (≈ 2.43 µM) | 4 (≈ 2.43 µM) | > 32 | 4 (≈ 2.43 µM) | 4 (≈ 2.43 µM) | < 0.1 |
